ChEMBL document CHEMBL5674883, “The Heterochromatin Landscape in Migrating Cells and the Importance of H3K27me3 for Associated Transcriptome Alterations” (Cells, 2018)

How the values were obtained:
Assay type in all cases: cell-based
[1] = target: Histone-lysine N-methyltransferase EZH2 (Mus musculus) (UniProt Q61188); assay: Inhibition of EZH2 in mouse B16-F1 migrating cells assessed as fold change in H3K27me3-buffered regulated Pltp-mRNA expression at 3 uM measured by […] analysis relative to control cells
Histone-lysine N-methyltransferase EZH2 (Mus musculus), sequence (Q61188 whole entry): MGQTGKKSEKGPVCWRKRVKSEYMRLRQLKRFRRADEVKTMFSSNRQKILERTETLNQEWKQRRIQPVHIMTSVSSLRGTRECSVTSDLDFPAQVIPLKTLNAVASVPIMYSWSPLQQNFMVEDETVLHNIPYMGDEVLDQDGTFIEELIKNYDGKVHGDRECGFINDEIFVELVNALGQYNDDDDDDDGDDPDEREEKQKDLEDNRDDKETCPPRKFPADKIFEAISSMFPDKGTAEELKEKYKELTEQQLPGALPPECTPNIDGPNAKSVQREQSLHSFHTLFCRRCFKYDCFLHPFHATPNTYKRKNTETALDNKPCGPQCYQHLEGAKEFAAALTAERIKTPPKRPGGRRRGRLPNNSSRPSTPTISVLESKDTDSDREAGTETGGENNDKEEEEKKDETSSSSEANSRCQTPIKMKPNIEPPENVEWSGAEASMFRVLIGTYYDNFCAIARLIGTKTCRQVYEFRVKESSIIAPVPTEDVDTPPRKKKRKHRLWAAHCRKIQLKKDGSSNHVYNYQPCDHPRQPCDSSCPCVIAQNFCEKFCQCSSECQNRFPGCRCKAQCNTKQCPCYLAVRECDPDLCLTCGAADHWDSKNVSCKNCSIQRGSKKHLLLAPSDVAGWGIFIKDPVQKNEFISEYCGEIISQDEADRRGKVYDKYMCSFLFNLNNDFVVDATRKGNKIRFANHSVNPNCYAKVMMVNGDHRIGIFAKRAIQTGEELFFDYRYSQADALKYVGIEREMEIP
Summary of the method: (§1)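 Confluent B16-F1 cells on fibronectin-coated plates, cultured at 37 °C and 7% CO2, were scratched at multiple sites to induce migration. They were then held 3 h in growth medium containing 3 µM GSK343, with the inhibitor added 3 h before lysis. Unscratched cells served as controls. Poly A mRNA was analysed by RNA-seq (n=3 GSK343, n=5 controls). Linear models removed batch effects, and buffered genes were those altered only under GSK343 (FDR <0.05, fold change >1.3).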

[2] = target: Histone-lysine N-methyltransferase EZH2 (Mus musculus) (UniProt Q61188); assay: Inhibition of EZH2 in mouse B16-F1 migrating cells assessed as fold change in H3K27me3-dependent regulated Mir22hg-mRNA expression at 3 uM measured by […] analysis relative to control cells
Summary of the method: (§2)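 Confluent B16-F1 cells on fibronectin-coated plates were scratched at multiple sites, washed once with DMEM and left to migrate 3 h in growth medium (37 °C, 7% CO2); unscratched cells served as control. GSK343 (3 µM) was added 3 h before lysis. Poly A mRNA was sequenced (RNA-seq), with 5 replicates for untreated and 3 for treated cells. Differential expression was called by linear model with batch correction, at FDR <0.05 and fold change ≥1.3.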

[3] = target: Histone-lysine N-methyltransferase EZH2 (Mus musculus) (UniProt Q61188); assay: Inhibition of EZH2 in mouse B16-F1 migrating cells assessed as fold change in H3K27me3-independent regulated Dusp10-mRNA expression at 3 uM measured by […] analysis relative to control cells; summary of the method: as §2
[4] = target: Histone-lysine N-methyltransferase EZH2 (Mus musculus) (UniProt Q61188); assay: Inhibition of EZH2 in mouse B16-F1 migrating cells assessed as fold change in H3K27me3-buffered regulated Tfcp2-mRNA expression at 3 uM measured by […] analysis relative to control cells; summary of the method: as §2
[5] = target: Histone-lysine N-methyltransferase EZH2 (Mus musculus) (UniProt Q61188); assay: Inhibition of EZH2 in mouse B16-F1 migrating cells assessed as fold change in H3K27me3-independent regulated Serpinb8-mRNA expression at 3 uM measured by […] analysis relative to control cells; summary of the method: as §2
[6] = target: Histone-lysine N-methyltransferase EZH2 (Mus musculus) (UniProt Q61188); assay: Inhibition of EZH2 in mouse B16-F1 migrating cells assessed as fold change in H3K27me3-buffered regulated 1810058I24Rik-mRNA expression at 3 uM measured by ChIP-seq analysis relative to control cells; summary of the method: as §1
[7] = target: T1, RNA polymerase II (Mus musculus) (UniProt P08775+Q8CFI7+P97760+A0A3Q4L2S8+Q80UW8+P61219+P62488+Q923G2+P60898+O08740+Q63871+P62876); assay: Inhibition of RNA polymerase II in mouse B16-F1 migrating cells assessed as fold change in Eri3-RNA stability at 0.1 mM measured by ChIP-seq analysis relative to control cells
[8] = target: T1, RNA polymerase II (Mus musculus); assay: Inhibition of RNA polymerase II in mouse B16-F1 migrating cells assessed as fold change in BC004004-RNA stability at 0.1 mM measured by […] analysis relative to control cells

Row | Structure (SMILES) | log2FC [1] | log2FC [2] | log2FC [3] | log2FC [4] | log2FC [5] | log2FC [6] | log2FC [7] | log2FC [8]
1 | CCCc1cc(C)[nH]c(=O)c1CNC(=O)c1cc(-c2ccnc(N3CCN(C)CC3)c2)cc2c1cnn2C(C)C | 0.39 | 0.05 | 0.57 | -0.38 | 0.81 | 0.47 | – | –
2 | OC[C@H]1O[C@@H](n2cnc3cc(Cl)c(Cl)cc32)[C@H](O)[C@@H]1O | – | – | – | – | – | – | 0.38 | 0.39
